Laboratory results taken from ChEMBL document CHEMBL3875158, “Synthesis and biological evaluation of 4-(2-(dimethylamino)ethoxy)benzohydrazide derivatives as inhibitors of Entamoeba histolyica” (Eur J Med Chem, 2016).

Legend:
[1] = Cytotoxicity against human A549 cells assessed as reduction in cell viability after 48 hrs by MTT assay; assay type: toxicity, cell-based
Outline: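 Cells seeded at 8000/well in Ham's F-12 with 10% FBS and grown to 80–90% confluence. Medium then replaced with drug-containing medium with 1% FBS; drug range […], each concentration in triplicate, medium-only negative controls. Stocks made in ethanol, diluted in medium. Incubated at 37 °C, 5% CO2 for 48 h. MTT (5 mg/ml) added for 4 h, formazan dissolved in DMSO, absorbance read at 560 nm with 670 nm reference. Viability relative to controls; IC50 from concentration–viability plot.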

Entamoeba histolytica = assay: Antiamoebic activity against Entamoeba histolytica HM-1:IMSS trophozoites incubated for 10 mins under nitrogen gassed condition measured after 72 hrs by eosin staining based micro dilution method; assay type: functional
Outline: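 Microdilution in 96-well plates with trophozoites in Diamond TYIS-33 medium at 10^5 cells per mL. Compounds dissolved in ethanol (level non-inhibitory to amoebae), stock 1 mg/mL, tested in triplicate. Plate sealed, gassed with nitrogen 10 min, incubated 37 °C for 72 h. Then medium removed, washed with 0.9% NaCl, methanol-fixed and stained with 0.5% aqueous eosin for 15 min, OD read at 490 nm. IC50 from non-linear regression of % inhibition versus control. At least two independent experiments.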

Compound | IC50 (Entamoeba histolytica) [µM] | IC50 at 48 h [1] [µM]
Cc1ncc([N+](=O)[O-])n1CCO [METRONIDAZOLE] | 1.89 | > 100
CN(C)CCOc1ccc(C(=O)N/N=C/c2cccc([N+](=O)[O-])c2)cc1 | 2.8 | –
CN(C)CCOc1ccc(C(=O)N/N=C/c2ccccn2)cc1 | 2.37 | –
CN(C)CCOc1ccc(C(=O)N/N=C/c2ccc([N+](=O)[O-])cc2)cc1 | 2.4 | –
COc1c(O)ccc(/C=N/NC(=O)c2ccc(OCCN(C)C)cc2)c1Br | 3.61 | –
CN(C)CCOc1ccc(C(=O)N/N=C/c2ccc(Cl)c(Cl)c2)cc1 | 2.81 | –
CCOc1ccc(/C=N/NC(=O)c2ccc(OCCN(C)C)cc2)cc1 | 3.77 | –
COc1cc(/C=N/NC(=O)c2ccc(OCCN(C)C)cc2)ccc1O | 2.41 | –
COc1ccc(/C=N/NC(=O)c2ccc(OCCN(C)C)cc2)cc1OC | 2.69 | –
CC(C)Oc1ccc(/C=N/NC(=O)c2ccc(OCCN(C)C)cc2)cc1 | 7.65 | –
CCc1ccc(/C=N/NC(=O)c2ccc(OCCN(C)C)cc2)cc1 | 5.65 | –
COc1cc(/C=N/NC(=O)c2ccc(OCCN(C)C)cc2)ccc1OC(C)C | 4.13 | –
CN(C)CCOc1ccc(C(=O)N/N=C/c2ccc(O)c(O)c2)cc1 | 6.4 | –
Cc1ccsc1/C=N/NC(=O)c1ccc(OCCN(C)C)cc1 | 4.98 | –
CC(C)c1ccc(/C=N/NC(=O)c2ccc(OCCN(C)C)cc2)cc1 | 3.45 | –
Cc1cc(C)c(/C=N/NC(=O)c2ccc(OCCN(C)C)cc2)c(C)c1 | 1.89 | 81.7
CN(C)CCOc1ccc(C(=O)N/N=C/c2ccc(O)cc2)cc1 | 2.21 | –
CN(C)CCOc1ccc(C(=O)N/N=C/c2ccc(N(C)C)cc2)cc1 | 1.89 | 481

The next lines start with results.

IC50 (Entamoeba histolytica) [µM] | Compound | IC50 at 48 h [1] [µM]
1.01 | CN(C)CCOc1ccc(C(=O)N/N=C/c2cccc(Cl)c2)cc1 | 140
1.86 | Cc1ccc(/C=N/NC(=O)c2ccc(OCCN(C)C)cc2)cc1 | 475
1.76 | CN(C)CCOc1ccc(C(=O)N/N=C/c2ccccc2O)cc1 | 404
1.14 | CCOC(OCC)c1ccc(/C=N/NC(=O)c2ccc(OCCN(C)C)cc2)cc1 | 172
1.06 | CN(C)CCOc1ccc(C(=O)N/N=C/c2ccc3c(c2)OCO3)cc1 | 548
1.81 | COc1ccc(OC)c(/C=N/NC(=O)c2ccc(OCCN(C)C)cc2)c1 | 110
1.53 | COc1ccc(/C=N/NC(=O)c2ccc(OCCN(C)C)cc2)cc1 | 126
0.79 | COc1cc(/C=N/NC(=O)c2ccc(OCCN(C)C)cc2)ccc1OC(C)=O | 186
0.23 | CN(C)CCOc1ccc(C(=O)N/N=C/c2ccccc2Cl)cc1 | 134
0.79 | CN(C)CCOc1ccc(C(=O)N/N=C/c2ccc(Cl)cc2)cc1 | 69.4
1.17 | CN(C)CCOc1ccc(C(=O)N/N=C/c2cc(Br)c(O)c(Br)c2)cc1 | 281
1.43 | CN(C)CCOc1ccc(C(=O)N/N=C/c2ccccc2)cc1 | 268
